Assay results taken from ChEMBL document CHEMBL1155506 (J Med Chem, 2010).
pIC50, pKi: −log10 of the molar value. Activity calls are given as the source filed them. The rule behind the calls is not given here.

Columns and labels:
[1] = Antiplatelet activity in dog platelet rich plasma assessed as inhibition of ADP-induced aggregation treated 10 mins after ADP challenge measured after 3 mins by turbidimetry; assay type: functional; settings: Canis lupus familiaris
[2] = target: Voltage-gated inwardly rectifying potassium channel KCNH2 (Homo sapiens, UniProt Q12809); assay: Inhibition of human ERG by patch clamp assay
[3] = Antiplatelet activity in human platelet rich plasma assessed as inhibition of ADP-induced aggregation preincubated for 1 min before 5-HT and ADP challenge measured after 3 mins by turbidimetry
[4] = Volume of distribution at steady state in monkey at 2 mg/kg, iv after 24 hrs by HPLC/MS/MS analysis; assay type: ADME, organism-based, Macaca mulatta; parameters: dose 2 mg/kg, route intravenous; settings: rhesus monkey, in vivo, read-out: Vdss
How it was run: (§1)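 Oral dose 10 mg/kg; %F calculated relative to a 2 mg/kg iv dose. Values are the mean of n = 3 animals.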

[5] = Cmax in monkey at 10 mg/kg, po after 24 hrs by HPLC/MS/MS assay; assay type: ADME, organism-based, Macaca mulatta; parameters: dose 10 mg/kg, route oral; settings: rhesus monkey, in vivo; how it was run: as §1
[6] = Bioavailability in monkey at 2 mg/kg, iv after 24 hrs by HPLC/MS/MS analysis; assay type: ADME, organism-based, Macaca mulatta; settings: rhesus monkey, in vivo; how it was run: as §1
[7] = tested on: Canis familiaris; assay: Ex vivo inhibition of serotonin-mediated amplification of collagen-stimulated platelet aggregation in Beagle dog at 1 mg/kg, po for 10 days measured after 10 days; assay type: functional, organism-based; parameters: dose 1 mg/kg; settings: Canis lupus familiaris
How it was run: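 Beagle dogs dosed orally with 1 mg/kg daily for 10 days. Serotonin-mediated amplification of collagen-stimulated aggregation then measured in whole blood ex vivo.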

[8] = tested on: Canis familiaris; assay: Antithrombotic activity in Beagle dog Folts model of recurrent coronary thrombosis model assessed as inhibition of thrombosis occurrence at 0.07 mg/kg, iv bolus dose followed by continuous fusion of 1.16 ug/kg/min, iv administered after onset of thrombosis; assay type: functional; settings: Canis lupus familiaris
How it was run: (§2)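 Anesthetized dogs in the Folts model of recurrent coronary thrombosis. Given 0.07 mg/kg iv bolus followed by continuous iv infusion of 1.16 μg/kg/min, either before or after onset of recurrent thrombosis. Read-out is flow-time area, compared with saline controls.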

[9] = Bioavailability in dog at 2 mg/kg, iv after 24 hrs by HPLC/MS/MS analysis; assay type: ADME, organism-based, Canis lupus familiaris; settings: in vivo; how it was run: as §1
[10] = target: T1, 5-hydroxytryptamine receptor 2A (Homo sapiens, UniProt P28223); assay: Inverse agonist activity at human 5HT2A receptor expressed in HEK293 cells assessed as inhibition of inositol phosphate accumulation; assay type: functional, cell-based
[11] = Half life in monkey at 10 mg/kg, po by HPLC/MS/MS analysis; assay type: ADME, organism-based, Macaca mulatta; parameters: dose 10 mg/kg, route oral; settings: rhesus monkey, in vivo; how it was run: as §1
[12] = Total clearance in monkey at 2 mg/kg, iv after 24 hrs by HPLC/MS/MS analysis; assay type: ADME, organism-based, Macaca mulatta; parameters: dose 2 mg/kg, route intravenous; settings: rhesus monkey, in vivo; how it was run: as §1
[13] = AUC (0 to last) in Sprague-Dawley rat at 10 mg/kg, po after 24 hrs by HPLC/MS/MS analysis; assay type: ADME, organism-based; parameters: time 0 - last, dose 10 mg/kg, route oral; settings: plasma
How it was run: (§3)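 Male rats fasted overnight before oral dosing; 10 mg/kg po and 2 mg/kg iv in 80% PEG400/20% phosphate buffered saline. Jugular vein blood was sampled at 0.25–21 h over 24 h, and heparin plasma was assayed by HPLC/MS/MS (MRM, positive electrospray, internal standard; LLOQ 1 ng/mL, ULOQ 2000 ng/mL). %F is taken relative to the 2 mg/kg iv dose. Mean of n = 3 animals.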

[14] = target: T1, 5-hydroxytryptamine receptor 2A; assay: Displacement of [125I]DOI from human recombinant 5HT2A receptor expressed in HEK293 cells by scintillation counting; assay type: cell-based
How it was run: (§4)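 Crude plasma membranes from HEK293 cells stably expressing the human receptor (5–25 μg protein), in 20 mM HEPES pH 7.4 with 10 mM MgCl2. Incubated with 0.5 nM [125I]DOI and test compound (1 pM–10 μM) for 1 h at room temperature; nonspecific binding defined with 10 μM cold DOI. Filtered, washed with ice-cold Tris buffer and scintillation counted in triplicate.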

[15] = AUC (0 to last) in monkey at 10 mg/kg, po after 24 hrs by HPLC/MS/MS analysis; assay type: ADME, organism-based, Macaca mulatta; parameters: time 0 - last, dose 10 mg/kg, route oral; settings: rhesus monkey, plasma; how it was run: as §1
[16] = target: T2, 5-hydroxytryptamine receptor 2C (Homo sapiens, UniProt P28335); assay: Displacement of [125I]DOI from human recombinant 5HT2C receptor expressed in HEK293 cells by scintillation counting; assay type: cell-based; how it was run: as §4
T2 sequence (P28335 whole entry): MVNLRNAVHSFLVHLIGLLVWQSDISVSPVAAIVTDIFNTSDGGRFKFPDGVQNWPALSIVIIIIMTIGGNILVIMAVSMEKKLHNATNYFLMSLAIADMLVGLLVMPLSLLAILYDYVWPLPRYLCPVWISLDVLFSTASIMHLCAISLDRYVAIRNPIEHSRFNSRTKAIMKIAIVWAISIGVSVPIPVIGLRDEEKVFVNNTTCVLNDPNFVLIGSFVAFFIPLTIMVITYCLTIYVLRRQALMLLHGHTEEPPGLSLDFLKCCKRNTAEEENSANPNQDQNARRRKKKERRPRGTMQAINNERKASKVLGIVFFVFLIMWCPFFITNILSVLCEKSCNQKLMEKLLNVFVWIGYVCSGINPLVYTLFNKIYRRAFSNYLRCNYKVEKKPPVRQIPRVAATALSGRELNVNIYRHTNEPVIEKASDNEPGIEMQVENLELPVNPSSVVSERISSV

[17] = Ratio of drug level in brain to plasma in Sprague-Dawley rat at 30 mg/kg, po after 24 hrs; assay type: ADME, organism-based; parameters: dose 30 mg/kg, route oral; settings: read-out: BPR
[18] = Volume of distribution at steady state in Sprague-Dawley rat at 2 mg/kg, iv after 24 hrs by HPLC/MS/MS analysis; assay type: ADME, organism-based; parameters: dose 2 mg/kg, route intravenous; settings: in vivo, read-out: Vdss; how it was run: as §3
[19] = tested on: Canis familiaris; assay: Ex vivo inhibition of serotonin-mediated amplification of collagen-stimulated platelet aggregation in Beagle dog at 10 mg/kg, po administered as single dose measured after 1 hr; assay type: functional, organism-based; parameters: dose 10 mg/kg; settings: Canis lupus familiaris
How it was run: (§5)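 Beagle dogs given a single oral dose of 10 mg/kg. Serotonin-mediated amplification of collagen-stimulated aggregation measured in whole blood ex vivo at 1, 6, 12 and 24 h post-dose.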

[20] = Total clearance in dog at 2 mg/kg, iv after 24 hrs by HPLC/MS/MS analysis; assay type: ADME, organism-based, Canis lupus familiaris; parameters: dose 2 mg/kg, route intravenous; settings: in vivo; how it was run: as §1
[21] = AUC (0 to last) in dog at 10 mg/kg, po after 24 hrs by HPLC/MS/MS analysis; assay type: ADME, organism-based, Canis lupus familiaris; parameters: time 0 - last, dose 10 mg/kg, route oral; settings: plasma; how it was run: as §1
[22] = Cmax in Sprague-Dawley rat at 10 mg/kg, po after 24 hrs by HPLC/MS/MS assay; assay type: ADME, organism-based; parameters: dose 10 mg/kg, route oral; settings: in vivo; how it was run: as §3
[23] = target: hERG (KCNH2) (Homo sapiens, UniProt Q12809); assay: Inhibition of human ERG at 3 uM by patch clamp assay
[24] = Half life in dog at 10 mg/kg, po by HPLC/MS/MS analysis; assay type: ADME, organism-based, Canis lupus familiaris; parameters: dose 10 mg/kg, route oral; settings: in vivo; how it was run: as §1
[25] = tested on: Canis familiaris; assay: Antithrombotic activity in Beagle dog Folts model of recurrent coronary thrombosis model assessed as inhibition of thrombosis occurrence at 0.07 mg/kg, iv bolus dose followed by continuous fusion of 1.16 ug/kg/min, iv administered before onset of thrombosis; assay type: functional; settings: Canis lupus familiaris; how it was run: as §2
[26] = tested on: Canis familiaris; assay: Ex vivo inhibition of serotonin-mediated amplification of collagen-stimulated platelet aggregation in Beagle dog at 10 mg/kg, po administered as single dose measured after 24 hrs; assay type: functional; settings: Canis lupus familiaris; how it was run: as §5
[27] = Volume of distribution at steady state in dog at 2 mg/kg, iv after 24 hrs by HPLC/MS/MS analysis; assay type: ADME, organism-based, Canis lupus familiaris; parameters: dose 2 mg/kg, route intravenous; settings: in vivo, read-out: Vdss; how it was run: as §1
[28] = tested on: Canis familiaris; assay: Ex vivo inhibition of serotonin-mediated amplification of collagen-stimulated platelet aggregation in Beagle dog at 10 mg/kg, po administered as single dose measured after 6 hrs; assay type: functional; settings: Canis lupus familiaris; how it was run: as §5
[29] = tested on: Canis familiaris; assay: Ex vivo inhibition of serotonin-mediated amplification of collagen-stimulated platelet aggregation in Beagle dog at 10 mg/kg, po administered as single dose measured after 12 hrs; assay type: functional; settings: Canis lupus familiaris; how it was run: as §5
[30] = Bioavailability in Sprague-Dawley rat at 2 mg/kg, iv after 24 hrs by HPLC/MS/MS analysis; assay type: ADME, organism-based; settings: in vivo; how it was run: as §3
[31] = Total clearance in Sprague-Dawley rat at 2 mg/kg, iv after 24 hrs by HPLC/MS/MS analysis; assay type: ADME, organism-based; parameters: dose 2 mg/kg, route intravenous; settings: in vivo; how it was run: as §3
[32] = Half life in Sprague-Dawley rat at 10 mg/kg, po by HPLC/MS/MS analysis; assay type: ADME, organism-based; parameters: dose 10 mg/kg, route oral; settings: in vivo; how it was run: as §3
[33] = target: 5-hydroxytryptamine receptor 2B (Homo sapiens, UniProt P41595); assay: Displacement of [125I]DOI from human recombinant 5HT2B receptor expressed in HEK293 cells by scintillation counting; assay type: cell-based
[34] = Cmax in dog at 10 mg/kg, po after 24 hrs by HPLC/MS/MS assay; assay type: ADME, organism-based, Canis lupus familiaris; parameters: dose 10 mg/kg, route oral; settings: in vivo; how it was run: as §1

T1 sequence (P28223 whole entry): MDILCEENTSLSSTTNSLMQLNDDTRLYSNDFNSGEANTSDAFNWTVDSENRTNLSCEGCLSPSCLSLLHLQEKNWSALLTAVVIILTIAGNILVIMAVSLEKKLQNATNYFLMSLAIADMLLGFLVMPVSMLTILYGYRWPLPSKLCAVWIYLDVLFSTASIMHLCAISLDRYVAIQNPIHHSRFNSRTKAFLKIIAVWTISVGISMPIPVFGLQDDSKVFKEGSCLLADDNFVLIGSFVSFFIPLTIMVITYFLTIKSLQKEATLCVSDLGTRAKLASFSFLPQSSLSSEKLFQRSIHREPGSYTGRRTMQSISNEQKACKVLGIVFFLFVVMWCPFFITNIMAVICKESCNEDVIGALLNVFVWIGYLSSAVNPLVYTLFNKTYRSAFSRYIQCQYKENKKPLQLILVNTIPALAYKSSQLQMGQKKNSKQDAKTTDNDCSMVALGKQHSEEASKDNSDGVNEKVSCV
Chain of 5-hydroxytryptamine receptor 2B (P41595 whole entry): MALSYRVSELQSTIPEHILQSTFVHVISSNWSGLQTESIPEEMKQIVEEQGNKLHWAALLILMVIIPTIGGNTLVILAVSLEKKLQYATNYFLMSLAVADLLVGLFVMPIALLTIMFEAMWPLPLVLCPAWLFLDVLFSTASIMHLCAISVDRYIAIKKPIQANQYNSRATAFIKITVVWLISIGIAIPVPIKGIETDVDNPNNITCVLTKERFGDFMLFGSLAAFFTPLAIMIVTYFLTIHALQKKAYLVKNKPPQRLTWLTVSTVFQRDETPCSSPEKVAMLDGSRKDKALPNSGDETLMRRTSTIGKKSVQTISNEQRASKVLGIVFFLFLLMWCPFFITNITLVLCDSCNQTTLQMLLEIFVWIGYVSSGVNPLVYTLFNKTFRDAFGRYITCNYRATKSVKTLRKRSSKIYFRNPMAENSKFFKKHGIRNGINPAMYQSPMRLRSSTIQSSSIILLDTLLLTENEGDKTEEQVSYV
Chain of Voltage-gated inwardly rectifying potassium channel KCNH2 (Q12809 whole entry): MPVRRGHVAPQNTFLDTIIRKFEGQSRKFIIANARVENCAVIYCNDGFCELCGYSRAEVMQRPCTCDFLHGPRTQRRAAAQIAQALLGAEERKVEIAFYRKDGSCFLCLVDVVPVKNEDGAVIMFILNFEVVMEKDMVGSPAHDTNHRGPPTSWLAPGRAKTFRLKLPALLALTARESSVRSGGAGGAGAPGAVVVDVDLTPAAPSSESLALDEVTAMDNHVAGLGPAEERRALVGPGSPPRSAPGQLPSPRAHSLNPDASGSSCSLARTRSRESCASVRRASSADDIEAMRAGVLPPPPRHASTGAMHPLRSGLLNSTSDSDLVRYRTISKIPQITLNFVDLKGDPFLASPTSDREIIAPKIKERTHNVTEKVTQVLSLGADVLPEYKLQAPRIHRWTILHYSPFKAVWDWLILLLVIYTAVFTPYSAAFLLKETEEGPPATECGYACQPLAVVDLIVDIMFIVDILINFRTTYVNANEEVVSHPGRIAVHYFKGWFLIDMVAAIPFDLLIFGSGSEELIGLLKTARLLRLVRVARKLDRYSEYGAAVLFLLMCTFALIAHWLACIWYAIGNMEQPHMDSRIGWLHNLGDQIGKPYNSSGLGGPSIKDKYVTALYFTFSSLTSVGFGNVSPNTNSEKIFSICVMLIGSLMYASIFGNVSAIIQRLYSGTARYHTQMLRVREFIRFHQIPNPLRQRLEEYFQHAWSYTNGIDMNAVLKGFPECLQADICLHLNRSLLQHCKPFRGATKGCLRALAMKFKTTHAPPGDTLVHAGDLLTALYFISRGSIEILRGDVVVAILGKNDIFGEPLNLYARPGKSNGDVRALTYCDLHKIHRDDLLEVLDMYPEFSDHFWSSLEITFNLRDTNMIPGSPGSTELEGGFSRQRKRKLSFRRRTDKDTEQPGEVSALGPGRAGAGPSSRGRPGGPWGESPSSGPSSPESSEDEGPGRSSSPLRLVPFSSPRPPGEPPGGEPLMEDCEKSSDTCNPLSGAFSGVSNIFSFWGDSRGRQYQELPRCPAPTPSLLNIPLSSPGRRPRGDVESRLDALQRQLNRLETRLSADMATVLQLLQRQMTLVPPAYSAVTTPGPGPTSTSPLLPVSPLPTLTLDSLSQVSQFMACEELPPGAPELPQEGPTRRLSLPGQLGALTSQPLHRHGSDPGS
Chain of hERG (KCNH2) (Q12809 whole entry): as above

Question: With `COc1cccc(C(=O)Nc2ccc(OCCN3CCOCC3)c(-c3ccnn3C)c2)c1` [TEMANOGREL] as the molecule, how does the pIC50 [1] read?
Answer: 7.64

Question: What about the pIC50 [2] of the same molecule?
Answer: 4.96

Question: What about the pIC50 [3] of the same molecule?
Answer: 8.06

Question: And the Vd [4]?
Answer: 0.6 L/kg

Question: What about the Cmax [5] of the same molecule?
Answer: 1460 ng/mL

Question: What about the bioavailability [6] of the same molecule?
Answer: 16%

Question: What about the inhibition [7] of the same molecule?
Answer: Active

Question: And the inhibition in vivo at 0.07 mg/kg [8]?
Answer: 58%

Question: What about the bioavailability [9] of the same molecule?
Answer: 45%

Question: What about the pIC50 [10] of the same molecule?
Answer: 8.28

Question: What about the half-life [11] of the same molecule?
Answer: 2.1 h

Question: And the clearance [12]?
Answer: 15 mL/min/kg

Question: And the AUC(0-t) at 24 h [13]?
Answer: 43 ng·h/mL

Question: And the pKi [14]?
Answer: 8.31

Question: What about the AUC(0-t) at 24 h [15] of the same molecule?
Answer: 1920 ng·h/mL

Question: What about the pKi [16] of the same molecule?
Answer: < 5.00

Question: And the Kp at 24 h [17]?
Answer: 0.05

Question: And the Vd [18]?
Answer: 29 L/kg

Question: And the inhibition [19]?
Answer: Active

Question: And the clearance [20]?
Answer: 20 mL/min/kg

Question: What about the AUC(0-t) at 24 h [21] of the same molecule?
Answer: 3540 ng·h/mL

Question: And the Cmax [22]?
Answer: 58 ng/mL

Question: What about the inhibition at 3 µM [23] of the same molecule?
Answer: 32%

Question: What about the half-life [24] of the same molecule?
Answer: 0.9 h

Question: What about the inhibition in vivo at 0.07 mg/kg [25] of the same molecule?
Answer: 58%

Question: What about the inhibition in vivo at 10 mg/kg [26] of the same molecule?
Answer: 58%

Question: And the Vd [27]?
Answer: 1.3 L/kg

Question: And the inhibition in vivo at 10 mg/kg [28]?
Answer: 86%

Question: What about the inhibition in vivo at 10 mg/kg [29] of the same molecule?
Answer: 57%

Question: What about the bioavailability [30] of the same molecule?
Answer: 10%

Question: What about the clearance [31] of the same molecule?
Answer: 367 mL/min/kg

Question: What about the half-life [32] of the same molecule?
Answer: 1 h

Question: And the pKi [33]?
Answer: < 5.00

Question: What about the Cmax [34] of the same molecule?
Answer: 2280 ng/mL
